Test results as given in ChEMBL document CHEMBL1151906, “Discovery and structure-activity relationships of pentanedioic acid diamides as potent inhibitors of 11beta-hydroxysteroid dehydrogenase type I” (Bioorg Med Chem Lett, 2009).
Converted amounts (≈) assume the structure as drawn. Blank lines part the entries; values can stand above or below the molecule they belong to.

Tests used:
[1] = Volume of distribution at steady state in rat at 0.2 mg/kg, iv and 0.5 mg/kg, po; type: ADME, organism-based; conditions: in vivo, read-out: Vdss
How it was run: (§1)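 Male rats given a low-dose cassette (cocktail): 0.2 mg/kg i.v. and 0.5 mg/kg p.o.; plasma PK parameters are means of 3 rats. Unchanged drug recovered in faeces collected 0–24 h after each route.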

[2] = Clearance in rat at 0.2 mg/kg, iv and 0.5 mg/kg, po; type: ADME, organism-based; conditions: in vivo; how it was run: as §1
[3] = Protein binding in human serum; type: ADME, cell-free; conditions: read-out: PB (converted)
[4] = molecular target: T1, 11-beta-hydroxysteroid dehydrogenase 1 (Mus musculus, UniProt P50172); experiment: Inhibition of 11beta-HSD1 in mouse 3T3L1 cells assessed as cortisol level by HTRF assay; type: cell-based, 3T3-L1
T1 sequence (P50172 whole entry): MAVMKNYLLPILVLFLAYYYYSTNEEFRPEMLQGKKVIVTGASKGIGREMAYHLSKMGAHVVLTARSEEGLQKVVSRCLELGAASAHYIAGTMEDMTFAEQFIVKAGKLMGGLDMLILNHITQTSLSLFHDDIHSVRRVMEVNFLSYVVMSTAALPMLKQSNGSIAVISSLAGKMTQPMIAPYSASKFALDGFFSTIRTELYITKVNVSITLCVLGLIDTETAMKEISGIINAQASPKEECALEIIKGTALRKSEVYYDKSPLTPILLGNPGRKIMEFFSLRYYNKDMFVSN
How it was run: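 3T3L1 cells differentiated 5 days into adipocytes, then cultured 4 days before 150 min exposure to compound (10^-5–10^-7 M). Cortisol in the culture supernatant is measured by HTRF to give 11β-HSD1 activity.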

[5] = Half life in rat plasma at 0.2 mg/kg, iv and 0.5 mg/kg, po; type: ADME, organism-based; how it was run: as §1
[6] = Drug absorption in rat assessed as recovery of unchanged drug in feces at 0.5 mg/kg, po after 24 hrs; type: ADME, organism-based; parameters: dose 0.5 mg/kg, route oral; conditions: faeces, read-out: Drug uptake; how it was run: as §1
[7] = Solubility in water; type: physicochemical
[8] = Drug absorption in rat assessed as recovery of unchanged drug in feces at 0.2 mg/kg, iv after 24 hrs; type: ADME, organism-based; parameters: dose 0.2 mg/kg, route intravenous; conditions: faeces, read-out: Drug uptake; how it was run: as §1
[9] = molecular target: T1, 11-beta-hydroxysteroid dehydrogenase 1; experiment: Inhibition of 11beta-HSD1 in mouse liver microsome
How it was run: (§2)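 Liver microsome fractions (2.5 µg) used as the enzyme source. Run in 30 mM Hepes pH 7.4 with 1 mM EDTA, 1 mM G-6P and cortisone/NADPH (200 nM/200 µM). Incubated 150 min at 37 °C, stopped with 18β-glycyrrhetinic acid, cortisol read by HTRF.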

[10] = Bioavailability in rat at 0.2 mg/kg, iv and 0.5 mg/kg, po; type: ADME, organism-based; conditions: in vivo; how it was run: as §1
[11] = molecular target: T2, 11-beta-hydroxysteroid dehydrogenase 1 (Homo sapiens, UniProt P28845); experiment: Inhibition of human recombinant 11beta-HSD1 expressed in Escherichia coli assessed as cortisol level after 150 mins by HTRF assay
Target sequence in this assay (P28845 whole entry): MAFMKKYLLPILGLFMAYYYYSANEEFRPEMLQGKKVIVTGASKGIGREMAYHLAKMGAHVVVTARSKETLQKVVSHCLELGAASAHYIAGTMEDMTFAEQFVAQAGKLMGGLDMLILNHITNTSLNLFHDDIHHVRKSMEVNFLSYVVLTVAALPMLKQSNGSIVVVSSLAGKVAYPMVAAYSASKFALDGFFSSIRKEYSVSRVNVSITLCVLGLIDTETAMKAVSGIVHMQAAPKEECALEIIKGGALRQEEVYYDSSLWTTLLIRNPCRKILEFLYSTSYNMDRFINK

[12] = molecular target: T3, 11-beta-hydroxysteroid dehydrogenase type 2 (Homo sapiens, UniProt P80365); experiment: Inhibition of human recombinant 11beta-HSD2 expressed in Escherichia coli assessed as cortisol level after 60 mins by HTRF assay
T3 sequence (P80365 whole entry): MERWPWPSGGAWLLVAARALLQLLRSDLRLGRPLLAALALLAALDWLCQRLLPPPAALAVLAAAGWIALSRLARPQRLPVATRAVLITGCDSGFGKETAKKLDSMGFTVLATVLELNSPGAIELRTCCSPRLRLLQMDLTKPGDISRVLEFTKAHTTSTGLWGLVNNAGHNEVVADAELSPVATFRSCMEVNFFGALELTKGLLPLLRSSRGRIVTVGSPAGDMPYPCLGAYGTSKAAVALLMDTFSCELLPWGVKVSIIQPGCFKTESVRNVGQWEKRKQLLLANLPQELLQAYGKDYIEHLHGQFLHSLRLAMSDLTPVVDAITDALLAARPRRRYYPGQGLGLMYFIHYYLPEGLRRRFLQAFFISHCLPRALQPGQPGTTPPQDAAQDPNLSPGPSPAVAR
How it was run: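 Enzyme is recombinant human 11β-HSD2 (E. coli-expressed) in 50 mM Tris pH 7.8 with 1 mM MgCl2 and 0.5 mM NAD. Reaction starts with 20 nM cortisol, runs at room temperature, and is stopped with carbenoxolone 10 µM. Cortisol is quantified by HTRF.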

[13] = molecular target: 11-beta-hydroxysteroid dehydrogenase 1 (Rattus norvegicus, UniProt P16232); experiment: Inhibition of 11beta-HSD1 in rat liver microsome; type: microsomes; how it was run: as §2
Sequence of 11-beta-hydroxysteroid dehydrogenase 1 (Rattus norvegicus, UniProt P16232) (P16232 whole entry): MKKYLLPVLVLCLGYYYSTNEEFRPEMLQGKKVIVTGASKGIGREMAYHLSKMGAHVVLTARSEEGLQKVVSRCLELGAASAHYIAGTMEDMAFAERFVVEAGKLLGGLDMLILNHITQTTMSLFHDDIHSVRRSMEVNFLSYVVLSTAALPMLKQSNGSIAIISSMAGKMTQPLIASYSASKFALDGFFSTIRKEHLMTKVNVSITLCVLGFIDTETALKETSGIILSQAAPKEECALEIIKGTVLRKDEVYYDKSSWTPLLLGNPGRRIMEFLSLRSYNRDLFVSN

[14] = molecular target: T2, 11-beta-hydroxysteroid dehydrogenase 1; experiment: Inhibition of human 11beta-HSD1
Target sequence in this assay (P28845 whole entry): as the sequence (P28845 whole entry) above

[15] = molecular target: T2, 11-beta-hydroxysteroid dehydrogenase 1; conditions: at 1 µM
Target sequence in this assay (P28845 whole entry, looked up): as the sequence (P28845 whole entry) above

SMILES: CC(C)(CC(=O)NC1CC1)CC(=O)N[C@H]1C2CC3CC1C[C@](O)(C3)C2
Vd [1]: 2.7 L/kg
clearance [2]: 30 mL/min/kg
fraction unbound [3]: 0.6
IC50 [4]: < 0.1 µM
half-life [5]: 72 min
dose excreted at 24 h [6]: 22%
solubility [7]: 597 µg/mL (≈ 1710 µM)
dose excreted at 24 h [8]: 20%
IC50 [9]: 0.088 µM
bioavailability [10]: 30%
IC50 [11]: 0.008 µM
IC50 [12]: > 10 µM
IC50 [13]: 0.98 µM

SMILES: CC(C)(CC(=O)NC1CC1)CC(=O)N[C@H]1C2CC3CC1C[C@](C(N)=O)(C3)C2
Vd [1]: 3.1 L/kg
clearance [2]: 55 mL/min/kg
fraction unbound [3]: > 0.8
IC50 [4]: < 1 µM
half-life [5]: 36 min
dose excreted at 24 h [6]: 50%
solubility [7]: 491 µg/mL (≈ 1310 µM)
dose excreted at 24 h [8]: 24%
IC50 [9]: 0.01 µM
bioavailability [10]: 10%
IC50 [11]: 0.008 µM
IC50 [12]: > 10 µM
IC50 [13]: 0.031 µM

SMILES: CN1CCN(C(=O)CC2(CC(=O)O)CCCC2)CC1
inhibition [15]: 0%

SMILES: CC(C)(CC(=O)NC1CC1)CC(=O)N[C@H]1C2CC3CC1C[C@@](O)(C3)C2
IC50 [11]: 0.55 µM

Second part, the molecule after the results:

IC50 [11]: > 1 µM
SMILES: CC(C)(CC(=O)NC1CC1)CC(=O)N[C@H]1C2CC3CC1C[C@](C(=O)O)(C3)C2

IC50 [14]: 1.2 µM
SMILES: O=C(O)CC1(CC(=O)NCc2ccc(F)cc2Cl)CCCC1

IC50 [11]: > 1 µM
SMILES: O=C(CCCC(=O)NC1C2CC3CC(C2)CC1C3)NC1CC1 (stereo unspecified)
